# Screening results: PubChem, several laboratories
# S1P3 agonist – agonists of human S1P3 receptor; Q99500; S1P3 NFAT-BLA reporter cells, agonism, FRET ratio; relative to 1 µM S1P, basal subtracted; activation, % at 4.5 µM; actives 0.1% (n = 60,000); AID 373;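 active = activation above the screen-wide mean plus 3 SD, cut at about 4.5% in these data, passing the limit was not always enough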
# Target sequence (Q99500 whole entry, looked up): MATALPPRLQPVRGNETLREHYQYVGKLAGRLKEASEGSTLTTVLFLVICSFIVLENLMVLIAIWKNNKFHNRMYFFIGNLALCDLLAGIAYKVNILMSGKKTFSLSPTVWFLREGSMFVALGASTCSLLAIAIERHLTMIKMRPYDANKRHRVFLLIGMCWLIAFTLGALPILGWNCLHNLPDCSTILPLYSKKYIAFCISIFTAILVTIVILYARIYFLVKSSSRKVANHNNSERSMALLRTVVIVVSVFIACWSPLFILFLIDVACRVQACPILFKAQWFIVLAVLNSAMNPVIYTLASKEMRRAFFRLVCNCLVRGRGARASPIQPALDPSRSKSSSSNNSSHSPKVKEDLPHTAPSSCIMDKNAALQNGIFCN
#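 Measure – % activation relative to 1 µM S1P (100%), per plate · System – stable CHO line with human S1P3, Gα16, NFAT-BLA reporter · Timing – cells plated overnight, compound 4 h 37 °C, substrate 2 h RT · Technique – fluorescent BLA substrate, ex 405 nm, em 460/535 nm ratio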
# S1P1 ag-PAM – activates or potentiates agonism at human S1P1 receptor; actives 0.57% (n = 56,000); activation, % at 9.5 µM; S1P1 CRE-bla cells, forskolin, beta-lactamase FRET, potentiator mode; S1P1 agonist co-added at EC20, 2 nM; 100% = saturating reference agonist, 0% = basal; AID 449; P21453;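 active = activation above a cutoff set at the mean activation of all tested compounds plus 3 SD, cut at about 54% in these data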;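 note: forskolin at 4 µM as EC80 and the EC20 agonist is SEW2871; 100% = SEW2871 at its EC100 plus forskolin at EC80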
# M1 antagonist – antagonists of rat M1 muscarinic receptor. P08482. CHO-M1 cells, Fluo-4 calcium, ACh EC80 antagonist mode; hits give low values. B-score at 10 µM. actives 3.4% (n = 64,000). AID 628;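 active = calcium fluorescence response, raw or row-and-column corrected B-score, differing from the plate sample mean either way at a set confidence level, mostly lower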
# D1 mod – allosterically modulates the human D1 dopamine receptor. AID 641. P21728. B-score at 10 µM. actives 5.9% (n = 58,000). HEK293 D1, CRE-luciferase, dopamine EC30 potentiation; actives deviate in either direction;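 active = luminescence count or its row- and column-corrected plate score outside the 99.7% band of the plate's sample wells, on either side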
# M1 ag – agonists of M1 muscarinic receptor; CHO-M1 cells, Fluo-4 calcium fluorescence, agonist mode; hits give high values; B-score at 10 µM; actives 3% (n = 64,000); AID 626;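 active = fluorescence rise, raw or as B-score row- and column-corrected plate score, outside the 99.7% band of its plate's samples, either direction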
# D1 mod confirm – confirmation of human D1 dopamine receptor allosteric modulators. shares compounds with D1 mod. HEK293 D1 CRE-luciferase, dopamine EC30 potentiation; hits give high values. luminescence at 10 µM. actives 88% (n = 2,200);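 active = luminescence in either of two replicates above the same-plate mean plus 3 SD of the low-dose dopamine control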
# D1 no dopamine – activates D1 CRE-luciferase signal without dopamine present; shares compounds with D1 mod; HEK293 D1 CRE-luciferase, luminescence, no dopamine; hits give high values; luminescence at 10 µM; actives 0.8% (n = 1,900); in the data active = luminescence above about 3900
# Isoprot counter – alters isoproterenol CRE-luciferase response in HEK293 cells; HEK293 D1 CRE-luciferase, isoproterenol EC30 counter-screen; hits give high values; AID 647; shares compounds with D1 mod; luminescence at 10 µM; actives 63% (n = 2,200);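 active = luminescence in either replicate above plate mean of wells with a partly effective reference agonist dose plus 3 SD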;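 note: isoproterenol raises cAMP through native beta-adrenoceptor Gs so signal bypasses D1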
# An asterisk follows results filed as active; x = not tested or not shown. Only some compounds are listed: those with a hit (about 11% of all), similar ones and a draw of the others.
SMILES,S1P3 agonist,S1P1 ag-PAM,M1 antagonist,D1 mod,M1 ag,D1 mod confirm,D1 no dopamine,Isoprot counter
Fc1ccc(-c2nn3c(C4COc5ccccc5O4)nnc3s2)cc1 (centres undefined),-1,1,0.29,3.8*,0.81,14388*,1980,3472*
CC(C)Nc1nc(C#N)nc(NC(C)C)n1,1,-37,0.36,11*,0.059,12292*,x,3804*
CC1CN(c2oc(-c3ccco3)nc2S(=O)(=O)c2ccccc2)CC(C)O1 (centres undefined),0,-14,0.46,x,0.78,x,x,x
CCC(C)Nc1nc2c(c(=O)[nH]c(=O)n2C)n1CCC(C)C (centres undefined),-1,-28,1,17*,0.46,18228*,1632,6624*
COc1cccc(OC)c1NC(=O)Cc1nn(C)c(=O)c2ccccc12,-1,-14,0.54,-0.078,0.13,x,x,x
COc1ccc(-c2csc(/C(C#N)=C(\O)CSc3nccn3C)n2)cc1OC,0,-21,0.95,19*,1.1,18552*,1616,3944*
CCOC(=O)C1CCN(c2nc3cc(OC)ccc3cc2C#N)CC1,0,1,-0.47,-0.035,0.61,x,x,x
CCOc1ccc2[nH]c(=O)c(CN(CCO)C(=O)c3ccc(F)cc3)cc2c1,-1,-9,0.027,0.35,1.4,x,x,x
OCCN(Cc1ccccc1)Cc1ccc(F)c(F)c1,-2,-19,0.21,1.2,-0.096,x,x,x
COc1cc(NS(=O)(=O)c2ccc(Br)cc2)c(OC)cc1NC(=O)c1ccco1,-1,21,-0.21,2.2,0.0015,x,x,x
O=c1/c(=C/c2cccc3ccccc23)sc2ncnn12,0,4,0.056,3.8*,-0.056,6052,1796,3760
COc1ccc(CCNC(=O)c2cnc3scc(C)n3c2=O)cc1OC,-1,-24,-0.77,40*,-1.7,17580*,1900,15724*
COc1cc2c(cc1OC)CN(S(C)(=O)=O)CC2,-1,-3,0.81,1.3,-0.44,x,x,x
Cc1cc(C)cc(-n2cc3c(=O)n(C)c(=O)n(C)c3c2)c1,0,-41,-0.11,-0.012,0.028,x,x,x
CCOC(=O)C1=C(c2ccccc2)N2CCS(=O)(=O)N=C2S1,1,-2,0.77,7.1*,0.035,9940*,1656,2960
CN(C)c1ccc(C2CC(=O)NC3=C2C(=O)CC(C)(C)C3)cc1 (centres undefined),1,-6,-0.042,x,0.25,x,x,x
Cc1ccc(S(=O)(=O)N2CC3CCC2C3)cc1 (centres undefined),0,-1,0.96,4.4*,0.88,6724*,x,2088
O=C(CSc1nnc2ccccn12)NC(=O)NC1CCCC1,0,-13,0.27,0.48,0.14,x,x,x
Cc1cccc(-c2noc(CCCC(=O)Nc3cccnc3)n2)c1,0,7,-0.0022,x,-0.46,x,x,x
COC(=O)c1ccccc1NC(=O)c1cc2ncc(Br)cn2n1,0,13,-0.66,0.34,-0.009,x,x,x
CCCCSC1=C(C#N)C(c2ccccc2C)C(C(=O)OCC)C(=O)N1 (centres undefined),1,15,-0.22,0.1,0.3,x,x,x
CCOc1ccccc1NC(=O)CCSc1nc2n[nH]c(C)c2c(=N)n1-c1ccccc1Cl,x,x,-0.87,3.8*,1.6,11132*,1584,3292*
COCCSc1nnc(NC(=O)C2CCCCC2)s1,-1,9,-1.2,0.22,0.69,x,x,x
CCN(CC)S(=O)(=O)c1cccc(-c2nnc(SCCOc3ccc(Cl)cc3)o2)c1,-1,12,0.053,-1.8,-1.5,x,x,x
Cc1ccc(Nc2nnc(SCc3cc(=O)n4ccsc4n3)s2)c(C)c1,0,-45,-0.28,2.6*,-1.5,6736*,1632,3068
SMILES,S1P3 agonist,S1P1 ag-PAM,M1 antagonist,D1 mod,M1 ag,D1 mod confirm,D1 no dopamine,Isoprot counter
COc1ccc(Cc2nn3c(-c4cc(OC)c(OC)c(OC)c4)nnc3s2)cc1,0,-41,0.027,4.7*,1.3,8960*,1520,3956*
COCCNc1nc(=S)[nH]c2cc(OC)c(OC)cc12,-1,-38,0.37,0.062,1.5,x,x,x
CNc1nc(C)c(C(=O)OCc2ccccc2)s1,0,-7,-0.5,18*,-0.91,16572*,1592,4872*
O=C(CC1(O)C(=O)Nc2cc(Cl)cc(Cl)c21)c1ccncc1 (centres undefined),-2,26,x,3.5*,x,7604,1960,2456
COc1ccc(/C(O)=C2/C(=O)C(=O)N(CCCN(C)C)C2c2ccc(C)o2)cc1Cl (centres undefined),-4,0,-0.11,-0.083,0.12,x,x,x
O=C(Nc1ccc2c(c1)OCCO2)c1ccc(NC(=O)C2CCCO2)cc1 (centres undefined),x,x,-0.029,-0.063,-0.49,x,x,x
CCOc1ccc(-c2nnc(-c3snc(-c4ccc(F)cc4)c3N=CN(C)C)o2)cc1,0,2,0.18,-0.29,0.026,x,x,x
COC(=O)c1c(NC(=O)Cc2cccs2)sc(C(=O)N2CCCCC2)c1C,0,-42,-0.29,7.3*,0.53,25076*,1708,7580*
C=CCNc1nc2c3ccccc3n(C(C)=O)c2s1,0,-33,0.65,6.2*,0.57,7816*,1416,2964*
O=C1C(Cl)=C(NCC2CCCO2)C(=O)N1Cc1ccccc1 (centres undefined),-1,-12,1.6,4.8*,-1.7,9896*,1724,3576
CCN=C1SC(CC(=O)NC(N)=O)C(=O)N1CC (centres undefined),x,x,0.0021,4.3*,0.28,20476*,1496,3780*
CNc1nc(C)c(C(=O)OCC(=O)OC)s1,0,-24,x,9.4*,x,13828*,1716,3336
CC(/C=N/n1cnnc1)=C\c1ccco1,-1,4,-0.0084,0.021,0.21,x,x,x
COc1ccc(N2CCN(C(=O)c3ccc(CS(=O)(=O)c4ccc(OC)cc4)o3)CC2)cc1,0,10,-1.4,0.16,0.25,x,x,x
O=C(CSc1nc(C2CC2)nc2sc3c(c12)CCCC3)NCc1ccco1,-1,-4,-0.51,-0.58,-0.017,x,x,x
Cn1c(CN2CCCC2)nc2cc(NC(=O)Nc3ccccc3)ccc21,-1,9,-1.6,-2.5,0.22,x,x,x
COC(=O)C(C)Sc1nnc2n(-c3cccc(C)c3)c(=O)c3c4c(sc3n12)CCCC4 (centres undefined),-1,-2,-0.34,9.3*,-1.2,16844*,1688,5352*
CNc1nc(C)c(C#N)c(-c2ccccc2)c1C(C)=O,1,-14,-0.0038,5.8*,0.19,12136*,1680,2928
